Common to all, as to assay type: functional
Assay [1] deals with L1210. As to the kind of experiment: Antileukemic activity against mouse L1210 cells allografted in BDF1 mouse assessed as concentration required to give maximum increase in life span administered for 1 day. The procedure, abridged:
(§1)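 Single-injection schedule: BDF1 mice received 10⁵ L-1210 cells i.p. and one dose on day 1 only, with compound dissolved in DMSO and made up in sterile saline. Survival was compared with controls. MED is the dose yielding 40% ILS; OD is the dose yielding maximal ILS.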

In assay [2] the test system is L1210. As to the kind of experiment: Chemotherapeutic index, ratio of antileukemic activity against mouse L1210 cells allografted in BDF1 mouse assessed as concentration required to give maximum increase in life span administered as continuous injection to antileukemic activity against mouse L1210 cells allografted in BDF1 mouse assessed as concentration required to increase 40% life span administered as continuous injection. The procedure, abridged: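 Chemotherapeutic index was taken as OD/MED on the chronic schedule (QD days 1-12) in BDF1 mice bearing 10⁵ i.p.-inoculated L-1210 cells. OD is the dose giving maximum increase in life span; MED is the dose giving 40% ILS versus controls. Compounds were given in DMSO diluted with saline.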

Assay [3] concerns L1210. Briefly: Antileukemic activity against mouse L1210 cells allografted in BDF1 mouse assessed as concentration required to increase 40% life span administered as continuous injection. To be noted: read-out: MED. The procedure, abridged:
(§2)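 Chronic schedule: 10⁵ L-1210 cells given i.p. to BDF1 mice, then treatment once daily on days 1-12 with compound in DMSO diluted with sterile saline. Life span was compared with controls. MED is the dose giving 40% increase in life span; OD is the dose giving maximum ILS.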

In assay [4] the test system is L1210. Briefly: Antileukemic activity against mouse L1210 cells allografted in BDF1 mouse assessed as concentration required to give maximum increase in life span administered as continuous injection. The procedure, abridged:
as §2

Assay [5] has as its system L1210. As to the kind of experiment: Antileukemic activity against mouse L1210 cells allografted in BDF1 mouse assessed as concentration required to increase 40% life span administered as qd for 12 days. In short, it runs like this: as §2
The test system of assay [6] is L1210. As to the kind of experiment: Antileukemic activity against mouse L1210 cells allografted in BDF1 mouse. The procedure, abridged: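 BDF1 mice inoculated intraperitoneally with 10⁵ L-1210 cells. Compounds were dissolved in dimethyl sulfoxide and diluted with sterile physiological saline for injection. Dosing was either chronic (QD days 1-12) or a single injection on day 1. Read-out was increase in life span (ILS) relative to untreated controls.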

Assay [7] relates to L1210. As to the kind of experiment: Antileukemic activity against mouse L1210 cells allografted in BDF1 mouse assessed as concentration required to increase 40% life span administered for 1 day. The procedure, abridged: as §1

Activity calls are given as the source filed them. The calls are words filed in the database; no cut-off is given here.

As to `CC1=C(N2CC2)C(=O)C(CCCc2ccccc2)=C(N2CC2)C1=O`, in the assay with L1210 [1], the “log(1/C)” value is on record as 3.6.

For `COC(COC(N)=O)C1=C(N2CC2)C(=O)C(C)=C(N2CC2)C1=O` (stereo unspecified) [CARBOQUONE], the TI in the assay with L1210 [2] is 5.4. In addition, the minimal effective dose in the assay on L1210 [3] was 0.13 mg/kg. Moreover, the Activity with L1210 [4] stood at 0.7 mg/kg.

Consider `CC1=C(N2CC2)C(=O)C(C(C)C)=C(N2CC2)C1=O`, for which the “log(1/C)” value with L1210 [5] worked out at 5.6.

With `O=C1C=C(N2CC2)C(=O)C(N2CC2)=C1N1CC1` [TRIAZIQUONE], the TI with L1210 [2] turned out to be 1.8. In the assay on L1210 [3], the minimal effective dose came out at 0.082 mg/kg. Besides, the Activity with L1210 [4] worked out at 0.15 mg/kg.

Consider `CO[C@@]12[C@H](COC(N)=O)C3=C(C(=O)C(C)=C(N)C3=O)N1C[C@@H]1N[C@@H]12` [MITOMYCIN], for which the TI in the assay on L1210 [2] was determined as 2.2. Further, the minimal effective dose with L1210 [3] was 0.9 mg/kg. For the same compound, the Activity in the assay with L1210 [4] came out at 2 mg/kg.

On to `COC(CO[C@@H]1O[C@H](COC(C)=O)[C@@H](OC(C)=O)[C@H](OC(C)=O)[C@H]1OC(C)=O)C1=C(N2CC2)C(=O)C(C)=C(N2CC2)C1=O` (stereo partly specified), for which the result in the assay on L1210 [6] was Active.

For `CCOC(COC(N)=O)C1=C(N2CC2)C(=O)C(CC)=C(N2CC2)C1=O` (stereo unspecified), in the assay with L1210 [7], the “log(1/C)” value was 5.4.

With `COC(COC(N)=O)C1=C(N2CC2)C(=O)C(C(COC(N)=O)OC)=C(N2CC2)C1=O` (stereo unspecified), the outcome in the assay on L1210 [6] was Active.

For `COC(CO)C1=C(N2CC2)C(=O)C(C(CO)OC)=C(N2CC2)C1=O` (stereo unspecified), in the assay on L1210 [6], the outcome was Active.

Regarding `COC(CO)C1=C(N2CC2)C(=O)C(C)=C(N2CC2)C1=O` (stereo unspecified), the “log(1/C)” value in the assay with L1210 [5] is reported as 6.9.

Take `CCC(COC(N)=O)C1=C(N2CC2)C(=O)C(C)=C(N2CC2)C1=O` (stereo unspecified): the “log(1/C)” value in the assay on L1210 [1] was 5.2.

Take `CC1=C(N2CC2)C(=O)C(CCC(=O)N(C)C)=C(N2CC2)C1=O`: the “log(1/C)” value in the assay with L1210 [1] was 4.84; in the assay on L1210 [7], 5.09.

Turning to `CCCC1=C(N2CC2)C(=O)C(CCOC(N)=O)=C(N2CC2)C1=O`, the “log(1/C)” value with L1210 [7] is given as 4.9.

On to `O=C1C(CCO)=C(N2CC2)C(=O)C(CCO)=C1N1CC1`, for which the “log(1/C)” value in the assay on L1210 [1] amounted to 5.6.

The values above are taken from ChEMBL document CHEMBL3243988, “Quantitative structure-activity relationships in 2,5-bis(1-aziridinyl)-p-benzoquinone derivatives against leukemia L-1210” (1979).
